Data taken from ChEMBL document CHEMBL1145247, “4-Alkyl and 4,4'-dialkyl 1,2-bis(4-chlorophenyl)pyrazolidine-3,5-dione derivatives as new inhibitors of bacterial cell wall biosynthesis” (Bioorg Med Chem Lett, 2005).
Converted amounts (≈) assume the structure as drawn.

Experiments:
Staphylococcus aureus [1] = test: Minimal inhibitory concentration against methicillin resistant Staphylococcus aureus was determined; Range = 25-50 uM; type: functional
Method in brief: (§1)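 Broth microdilution per NCCLS M7-A3 in Mueller–Hinton broth, aerobic. Agents tested as 2-fold serial dilutions, with a final inoculum of 1–5 × 10^5 CFU/mL. Plates incubated 18–22 h at 35 °C in ambient air. MIC read as the endpoint.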

Enterococcus faecalis [2] = test: Minimal inhibitory concentration against vancomycin resistant Enterococcus faecalis was determined; Range = 25-50 uM; type: functional; method in brief: as §1
Staphylococcus aureus [3] = test: Minimum inhibitory concentration against cell wall biosynthesis of methicillin resistant Staphylococcus aureus GC 1131; type: functional; method in brief: as §1
[4] = target: T1, UDP-N-acetylenolpyruvoylglucosamine reductase (Staphylococcus aureus, UniProt P61431); test: Inhibitory concentration against MurB enzyme in Staphylococcus aureus
T1 sequence (P61431 whole entry): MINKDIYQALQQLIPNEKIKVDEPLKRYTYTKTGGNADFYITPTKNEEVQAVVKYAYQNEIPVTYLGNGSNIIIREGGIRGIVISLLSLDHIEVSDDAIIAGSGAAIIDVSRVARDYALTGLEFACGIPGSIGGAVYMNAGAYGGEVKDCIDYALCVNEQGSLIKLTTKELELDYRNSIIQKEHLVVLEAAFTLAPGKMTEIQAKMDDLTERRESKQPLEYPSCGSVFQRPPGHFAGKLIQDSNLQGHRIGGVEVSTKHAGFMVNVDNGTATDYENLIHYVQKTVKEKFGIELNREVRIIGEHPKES
Method in brief: (§2)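 Enzyme (20 nM) preincubated 20 min with inhibitor, then substrates added to final 50 µM EP-UNAG and 100 µM NADPH. Activity followed spectrophotometrically. At least six inhibitor concentrations between 1.5 and 50 µM per compound. IC50 from sigmoid Hill curve fit (0–100).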

Escherichia coli [5] = test: Minimum inhibitory concentration against cell wall biosynthesis of Escherichia coli GC 4559; type: functional
Method in brief: (§3)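 Broth microdilution per NCCLS M7-A3. Mueller–Hinton broth for staphylococci and enterococci, 2-fold serial dilutions of agent. Final inoculum 1–5 × 10^5 CFU/mL.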

Streptococcus pneumoniae [6] = test: Minimum inhibitory concentration against cell wall biosynthesis of penicillin resistant Streptococcus pneumoniae GC 1894 (PRSP) in the presence of 4% bovine serum albumin; type: functional
Staphylococcus aureus [7] = test: Minimum inhibitory concentration against cell wall biosynthesis of methicillin susceptible Staphylococcus aureus GC 4543; type: functional; method in brief: as §1
Enterococcus faecalis [8] = test: Minimum inhibitory concentration against cell wall biosynthesis of vancomycin susceptible (ATCC) Enterococcus faecalis GC 4555; type: functional; method in brief: as §3
Staphylococcus aureus [9] = test: Minimal inhibitory concentration against methicillin susceptible Staphylococcus aureus was determined; Range = 25-50 uM; type: functional; method in brief: as §1
[10] = target: UDP-N-acetylglucosamine 1-carboxyvinyltransferase (Escherichia coli K-12, UniProt P0A749); test: Inhibitory concentration against MurA enzyme in Escherichia coli
Method in brief: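 Enzyme preincubated with inhibitor 10 min at 37 °C before substrates were added. Reaction ran 30 min at 37 °C and was stopped with malachite green reagent (0.03% malachite green, 1.4% ammonium molybdate, 1.3 N HCl) for phosphate read-out.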

Enterococcus faecalis [11] = test: Minimal inhibitory concentration against vancomycin susceptible Enterococcus faecalis was determined; Range = 25-50 uM; type: functional; method in brief: as §1
Escherichia coli [12] = test: Minimum inhibitory concentration against cell wall biosynthesis of Escherichia coli GC 4560; type: functional
Streptococcus pneumoniae [13] = test: Minimum inhibitory concentration against cell wall biosynthesis of penicillin resistant Streptococcus pneumoniae GC 1894 (PRSP); type: functional
Method in brief: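 Broth microdilution per NCCLS M7-A3, using Mueller–Hinton broth supplemented with 5% sheep blood. Agents tested as 2-fold serial dilutions, with a final inoculum of 1–5 × 10^5 CFU/mL.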

Enterococcus faecalis [14] = test: Minimum inhibitory concentration against cell wall biosynthesis of vancomycin resistant Enterococcus faecalis GC 2242 (VRE); type: functional; method in brief: as §1
[15] = Minimum inhibitory concentration against cell wall biosynthesis of methicillin-susceptible Coagulase negative staphylococcus GC 646 (MSCNS); type: functional; method in brief: as §3
[16] = target: T2, UDP-N-acetylenolpyruvoylglucosamine reductase (Escherichia coli K-12, UniProt P08373); test: Inhibitory concentration against MurB enzyme in Escherichia coli; method in brief: as §2
T2 sequence (P08373 whole entry): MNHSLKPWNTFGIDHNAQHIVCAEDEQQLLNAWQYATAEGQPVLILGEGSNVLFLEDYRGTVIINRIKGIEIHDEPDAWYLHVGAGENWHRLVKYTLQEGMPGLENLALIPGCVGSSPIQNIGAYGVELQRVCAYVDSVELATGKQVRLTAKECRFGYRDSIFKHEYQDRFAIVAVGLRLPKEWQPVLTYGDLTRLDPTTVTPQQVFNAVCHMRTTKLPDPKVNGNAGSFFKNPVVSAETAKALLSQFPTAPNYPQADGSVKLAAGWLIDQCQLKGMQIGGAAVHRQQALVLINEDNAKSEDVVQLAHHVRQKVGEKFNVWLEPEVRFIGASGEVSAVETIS

Escherichia coli [17] = test: Minimal inhibitory concentration against Escherichia coli GC 4560 was determined; type: functional; method in brief: as §3

Sequence of UDP-N-acetylglucosamine 1-carboxyvinyltransferase (P0A749 whole entry): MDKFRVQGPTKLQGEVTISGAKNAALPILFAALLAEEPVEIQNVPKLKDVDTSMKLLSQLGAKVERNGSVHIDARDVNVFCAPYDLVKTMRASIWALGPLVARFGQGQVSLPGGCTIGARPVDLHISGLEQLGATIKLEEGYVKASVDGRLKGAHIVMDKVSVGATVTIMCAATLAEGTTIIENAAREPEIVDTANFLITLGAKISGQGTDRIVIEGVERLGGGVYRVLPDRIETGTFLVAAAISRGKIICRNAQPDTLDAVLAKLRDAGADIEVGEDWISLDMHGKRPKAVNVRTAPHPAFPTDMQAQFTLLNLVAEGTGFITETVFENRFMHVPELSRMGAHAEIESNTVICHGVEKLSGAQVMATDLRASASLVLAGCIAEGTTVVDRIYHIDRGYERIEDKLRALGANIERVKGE

| Structure (SMILES) | MIC (Staphylococcus aureus [1]) | MIC (Enterococcus faecalis [2]) | MIC (Staphylococcus aureus [3]) | IC50 [4] | MIC (Escherichia coli [5]) | MIC (Streptococcus pneumoniae [6]) | MIC (Staphylococcus aureus [7]) | MIC (Enterococcus faecalis [8]) | MIC (Staphylococcus aureus [9]) | IC50 [10] | MIC (Enterococcus faecalis [11]) | MIC (Escherichia coli [12]) | MIC (Streptococcus pneumoniae [13]) | MIC (Enterococcus faecalis [14]) | MIC [15] | IC50 [16] | MIC (Escherichia coli [17]) |
| --- | --- | --- | --- | --- | --- | --- | --- | --- | --- | --- | --- | --- | --- | --- | --- | --- | --- |
| O=C1C(CCCCCCc2ccccc2)C(=O)N(c2ccc(Cl)cc2)N1c1ccc(Cl)cc1 | 50 µM (≈ 24.1 µg/mL) | 50 µM (≈ 24.1 µg/mL) | 25 µM (≈ 12 µg/mL) | 12 µM | > 200 µM | > 200 µM | 25 µM (≈ 12 µg/mL) | 50 µM (≈ 24.1 µg/mL) | 50 µM (≈ 24.1 µg/mL) | 34.9 µM | 50 µM (≈ 24.1 µg/mL) | 200 µM (≈ 96.3 µg/mL) | 6.25 µM (≈ 3.01 µg/mL) | 50 µM (≈ 24.1 µg/mL) | 100 µM (≈ 48.1 µg/mL) | 8.9 µM |  |
| O=C(CC1(CC(=O)c2ccc(F)cc2F)C(=O)N(c2ccc(Cl)cc2)N(c2ccc(Cl)cc2)C1=O)c1ccc(F)cc1F |  |  | 12.5 µM (≈ 7.87 µg/mL) | 5.2 µM | > 200 µM | > 200 µM | 12.5 µM (≈ 7.87 µg/mL) | 12.5 µM (≈ 7.87 µg/mL) |  | 9.6 µM |  | 100 µM (≈ 62.9 µg/mL) | 3.12 µM (≈ 1.96 µg/mL) | 12.5 µM (≈ 7.87 µg/mL) | 25 µM (≈ 15.7 µg/mL) | 5.8 µM |  |
| O=C(CCC1C(=O)N(c2ccc(Cl)cc2)N(c2ccc(Cl)cc2)C1=O)c1ccc(F)cc1 |  |  | 100 µM (≈ 47.1 µg/mL) | 18 µM | > 200 µM | > 200 µM | 100 µM (≈ 47.1 µg/mL) | 100 µM (≈ 47.1 µg/mL) |  | 46.9 µM |  | 200 µM (≈ 94.3 µg/mL) | 50 µM (≈ 23.6 µg/mL) | 100 µM (≈ 47.1 µg/mL) | 200 µM (≈ 94.3 µg/mL) | 13 µM |  |
| O=C(CCCC1C(=O)N(c2ccc(Cl)cc2)N(c2ccc(Cl)cc2)C1=O)c1ccc(F)cc1 |  |  | 50 µM (≈ 24.3 µg/mL) | 11 µM | > 200 µM | > 200 µM | 50 µM (≈ 24.3 µg/mL) | 50 µM (≈ 24.3 µg/mL) |  | 32.4 µM |  | 200 µM (≈ 97.1 µg/mL) | 12.5 µM (≈ 6.07 µg/mL) | 50 µM (≈ 24.3 µg/mL) | 100 µM (≈ 48.5 µg/mL) | 10 µM |  |
| O=C1N(c2ccc(Cl)cc2)N(c2ccc(Cl)cc2)C(=O)C1(CCCCCCc1ccccc1)CCCCCCc1ccccc1 |  |  | > 200 µM | 8.2 µM | > 200 µM | > 200 µM | 200 µM (≈ 128 µg/mL) | > 200 µM |  | 9.9 µM |  | > 200 µM | 100 µM (≈ 64.2 µg/mL) | 200 µM (≈ 128 µg/mL) | > 200 µM | 7.2 µM |  |
| N#Cc1ccccc1-c1ccc(CC2C(=O)N(c3ccc(Cl)cc3)N(c3ccc(Cl)cc3)C2=O)cc1 |  |  |  | 12 µM | > 200 µM |  | 6.25 µM (≈ 3.2 µg/mL) | 25 µM (≈ 12.8 µg/mL) |  | > 50 µM |  | 25 µM (≈ 12.8 µg/mL) |  |  | 6.25 µM (≈ 3.2 µg/mL) | 11 µM | 25 µM (≈ 12.8 µg/mL) |
